We go through 54 molecules from ChEMBL document CHEMBL5154667, “Discovery of 9,10-dihydrophenanthrene derivatives as SARS-CoV-2 3CLpro inhibitors for treating COVID-19” (Eur J Med Chem, 2022).

Molecules are shown by their SMILES. pIC50, pKi: −log10 of the molar value.

Data set [1] addresses T1, Replicase polyprotein 1ab (Severe acute respiratory syndrome coronavirus 2, UniProt P0DTD1). As to the kind of experiment: Inhibition of SARS-CoV-2 3CL protease using Dabcyl-KNSTLQSGLRKE-Edan as substrate incubated for 30 mins and measured by FRET assay. Summed up: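 Recombinant SARS-CoV-2 3CLpro, expressed and purified in-house, at 4 μg/mL final. Preincubated with compound (in DMSO) for 30 min at 37 °C in 0.1 M PBS pH 7.4 with 1 mM EDTA. Mean ± SD of at least three independent experiments.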

A short description of data set [2]: Metabolic stability in human liver microsomes assessed as CYP-mediated metabolism at 20 uM and measured as half-life by LC-UV analysis. Format: ADME, Microsome.
The target in data set [3] is T1, Replicase polyprotein 1ab. As to the kind of experiment: Mixed type inhibition of SARS-CoV-2 3CL protease using Dabcyl-KNSTLQSGLRKE-Edan as substrate incubated for 30 mins and measured by Lineweaver-Burk plot analysis.
Data set [4] is described as follows: Stability in human plasma measured by LC-UV analysis. In kind it is ADME, cell-free. The method, boiled down: (§1)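 Incubated at 37 °C in 100 mM PBS pH 7.4, as printed for the human plasma stability test. Sampled at 0, 15, 30 min and 1–12 h; proteins precipitated with cold acetonitrile. Centrifuged at 20,000×g, 4 °C, 30 min; supernatant analysed by LC-UV.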
Data set [5] addresses Replicase polyprotein 1ab (Severe acute respiratory syndrome-related coronavirus, UniProt P0C6X7). As to the kind of experiment: Inhibition of SARS-CoV 3CL protease using Dabcyl-KNSTLQSGLRKE-Edan as substrate incubated for 30 mins and measured by FRET assay. Summed up:
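SARS-CoV 3CLpro, expressed and purified in-house like the SARS-CoV-2 enzyme, at 30 μg/mL final. Preincubated with compound for 30 min at 37 °C in 0.1 M PBS pH 7.4 with 1 mM EDTA. Mean ± SD of at least three independent runs.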

Data set [6] is described as follows: Stability of the compound in simulated gastric fluid. In kind it is ADME. The note with it: simulated gi fluid. Summed up: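 Simulated gastric fluid: pepsin 400 mg and 656 μL 1 M HCl in 40 mL water. Analyte 20 μM in SGF at 37 °C, sampled 0–90 min. Quenched with equal volume cold acetonitrile, centrifuged (20,000×g, 4 °C, 30 min), analysed by LC-UV.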
Data set [7] in a line: Metabolic stability in human liver microsomes assessed as UGT-mediated metabolism at 20 uM and measured as half-life by LC-UV analysis. Format: ADME, Microsome. The method, boiled down: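 Phase II: compound 20 μM with HLMs 0.2 mg/mL in 50 mM Tris-HCl pH 7.4 with 5 mM MgCl₂. After 3 min at 37 °C, started with 2 mM UDPGA. Quenched with cold acetonitrile at 0–90 min, centrifuged, supernatant analysed by LC-UV for half-life. 7-Hydroxycoumarin was the reference substrate.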

Data set [8] can be described thus: Stability in human plasma assessed as half-life measured by LC-UV analysis. In kind it is ADME, cell-free. The method, boiled down:
as §1

As to `CC(=O)OCC1Cc2c(-c3ccncn3)cccc2-c2c(O)ccc(C)c21` (stereo not given), the pIC50 in data set [1] is < 4.00.

For the molecule `CC(=O)OCC1Cc2c(-c3cc(-c4ccccc4)ccn3)cccc2-c2c(O)ccc(C3CCCCC3)c21` (stereo not given), in data set [1], the pIC50 was 5.07.

Regarding `CC(=O)OCC1Cc2c(-c3ccccn3)ccc(C)c2-c2c(O)ccc(C)c21` (stereo not given), the pIC50 in data set [1] was < 4.00.

In the case of `CC(=O)OCC1Cc2c(-c3ncccn3)cccc2-c2c(O)ccc(C)c21` (stereo not given), in data set [1], the pIC50 is < 4.00.

Turning to `CC(=O)OCC1Cc2c(-c3ccc(Br)cn3)cccc2-c2c(O)ccc(-c3ccc(Br)cc3)c21` (stereo not given), the negative-log IC50 (pIC50) in data set [1] was 5.17.

Consider `CC(=O)OCC1Cc2c(-c3ccc(Cl)cn3)cccc2-c2c(O)ccc(C)c21` (stereo not given), for which the pIC50 in data set [1] is 4.45.

On to `CC(=O)OCC1Cc2c(cccc2-c2ncnc3c2ncn3CC2CC2)-c2c(O)ccc(C)c21` (stereo not given), for which the pIC50 in data set [1] was < 4.00.

Turning to `CC(=O)OCC1Cc2c(-c3ccccn3)cccc2-c2c(O)ccc(-c3ccc(C#N)cc3)c21` (stereo not given), the negative-log IC50 (pIC50) in data set [1] is 4.71.

As for `OCC1Cc2c(-c3cc(-c4ccccc4)ccn3)cccc2-c2c(O)ccc(-c3ccc(Br)cc3)c21` (stereo not given), the pIC50 in data set [1] was 5.81; in data set [5], 5.27. Further, the t1/2 in data set [2] and in data set [7] was > 90 min each time. Also, the negative logarithm of the Ki (pKi) in data set [3] is 5.22. In addition, the Stability entry in data set [4] and in data set [6] was “Stable” each time.

For `CC(=O)OCC1Cc2c(-c3cc(Cl)ccn3)cccc2-c2c(O)ccc(-c3ccc(Br)cc3)c21` (stereo not given), the pIC50 was 5.32 in data set [1] and 5.26 in data set [5].

For the molecule `COc1ccc(-c2ccccn2)c2c1-c1c(O)ccc(C)c1C(COC(C)=O)C2` (stereo not given), in data set [1], the pIC50 was < 4.00.

Take `CC(=O)OCC1Cc2c(-c3cc(C=O)ccn3)cccc2-c2c(O)ccc(-c3ccc(Br)cc3)c21` (stereo not given): the negative-log IC50 (pIC50) in data set [1] is 5.48; in data set [5] it was 5.49.

`OCC1Cc2c(-c3ccc(F)cn3)cccc2-c2c(O)ccc(-c3ccc(Br)cc3)c21` (stereo not given) gave a pIC50 in data set [1] of 5.27.

`O=Cc1ccnc(-c2cccc3c2CC(CO)c2c(-c4ccc(Br)cc4)ccc(O)c2-3)c1` (stereo not given): the values for the t1/2 in data set [8], in data set [2] and in data set [7] were 8.97 h, 1925 min and 4913 min, respectively. Moreover, the pIC50 in data set [1] was 5.74; in data set [5], 5.27. Besides, in data set [3], the pKi is 5.12. For the same molecule, the Stability entry in data set [6] is reported as “Stable”.

`CC(=O)OCC1Cc2c(-c3cc(C#N)ccn3)cccc2-c2c(O)ccc(-c3ccc(Br)cc3)c21` (stereo not given) had a negative-log IC50 (pIC50) in data set [1] of 4.99.

In the case of `CC(=O)OCC1Cc2c(-c3ccccn3)ccc(Br)c2-c2c(O)ccc(C)c21` (stereo not given), in data set [1], the negative logarithm of the IC50 (pIC50) was < 4.00.

In turn, `CC(=O)OCC1Cc2c(-c3cc(N4CCCC4)ccn3)cccc2-c2c(O)ccc(-c3ccc(Br)cc3)c21` (stereo not given) had a negative-log IC50 (pIC50) in data set [1] of 4.95.

In the case of `CC(=O)OCC1Cc2c(-c3ccc(NCc4ccccc4)cn3)cccc2-c2c(O)ccc(-c3ccc(Br)cc3)c21` (stereo not given), the figures for the pIC50 in data set [1] and in data set [5] were 5.48 and 5.24, respectively.

`CC(=O)OCC1Cc2c(cccc2-n2cccn2)-c2c(O)ccc(C)c21` (stereo not given): the pIC50 in data set [1] is < 4.00.

Take `CC(=O)OCC1Cc2c(-c3ccc(C)cn3)cccc2-c2c(O)ccc(-c3ccc(Br)cc3)c21` (stereo not given): in data set [1], the negative logarithm of the IC50 (pIC50) was 5.28.

In turn, `CC(=O)OCC1Cc2c(-c3ccccn3)cc(C)cc2-c2c(O)ccc(C)c21` (stereo not given) had a negative logarithm of the IC50 (pIC50) in data set [1] of 4.24.

As for `C=CCn1cnc2c(-c3cccc4c3CC(COC(C)=O)c3c(C)ccc(O)c3-4)ncnc21` (stereo not given), the pIC50 in data set [1] was < 4.00.

Consider `CC(=O)OCC1Cc2c(-c3cc(C)ccn3)cccc2-c2c(O)ccc(C)c21` (stereo not given), for which the negative logarithm of the IC50 (pIC50) in data set [1] is 4.17.

Take `CC(=O)OCC1Cc2c(-c3ccccn3)cccc2-c2c(O)ccc(C3CCCCC3)c21` (stereo not given): the negative logarithm of the IC50 (pIC50) in data set [1] is 5.04.

For `CC(=O)OCC1Cc2c(-c3ccc(Cl)cn3)cccc2-c2c(O)ccc(-c3ccc(Br)cc3)c21` (stereo not given), the negative-log IC50 (pIC50) is 5.57 in data set [1] and 5.39 in data set [5].

For `CC(=O)OCC1Cc2c(cccc2-c2nccc3ccccc23)-c2c(O)ccc(C)c21` (stereo not given), the pIC50 in data set [1] was 4.85.

With `CC(=O)OCC1Cc2c(-c3cc(N4CCOCC4)ccn3)cccc2-c2c(O)ccc(-c3ccc(Br)cc3)c21` (stereo not given), the negative-log IC50 (pIC50) in data set [1] is 5.13.

As for `CC(=O)OCC1Cc2c(-c3ccc(N(C)C)cn3)cccc2-c2c(O)ccc(-c3ccc(Br)cc3)c21` (stereo not given), the results for the pIC50 in data set [1] and in data set [5] were 5.44 and 5.23, respectively.

Take `CC(=O)OCC1Cc2c(-c3ccc(F)cn3)cccc2-c2c(O)ccc(C)c21` (stereo not given): in data set [1], the pIC50 is 4.18.

`N#Cc1ccc(-c2cccc3c2CC(CO)c2c(-c4ccc(Br)cc4)ccc(O)c2-3)nc1` (stereo not given): the pIC50 in data set [1] is 4.97.

`CC(=O)OCC1Cc2c(-c3ccc(C(C)=O)cn3)cccc2-c2c(O)ccc(-c3ccc(Br)cc3)c21` (stereo not given): the negative-log IC50 (pIC50) in data set [1] was 5.23.

On to `CC(=O)OCC1Cc2c(-c3ccc(C#N)cn3)cccc2-c2c(O)ccc(-c3ccc(Br)cc3)c21` (stereo not given), for which the negative logarithm of the IC50 (pIC50) was 5.56 in data set [1] and 5.15 in data set [5].

In data set [1], `CC(=O)OCC1Cc2c(ccc(C)c2-c2ccccn2)-c2c(O)ccc(C)c21` (stereo not given) had a negative logarithm of the IC50 (pIC50) of 4.27.

In the case of `CC(=O)OCC1Cc2c(-c3ccccn3)cccc2-c2c(O)ccc(C)c21` (stereo not given), the negative-log IC50 (pIC50) in data set [1] was 4.21.

`CCc1ccc(O)c2c1C(COC(C)=O)Cc1c(-c3ccccn3)cccc1-2` (stereo not given) gave a negative logarithm of the IC50 (pIC50) in data set [1] of 4.48.

In data set [1], `CC(=O)OCC1Cc2c(-c3ccccn3)cccc2-c2c(O)ccc(Cc3ccccc3)c21` (stereo not given) had a pIC50 of 4.94.

Take `OCC1Cc2c(-c3ccc(Cl)cn3)cccc2-c2c(O)ccc(-c3ccc(Br)cc3)c21` (stereo not given): the negative logarithm of the IC50 (pIC50) in data set [1] was 5.33; in data set [5], 4.98.

For `CC(=O)OCC1Cc2c(-c3ccccn3)cccc2-c2c(O)ccc(-c3ccc(Br)cc3)c21` (stereo not given), the pIC50 in data set [1] is 5.19.

Consider `CC(=O)OCC1Cc2c(-c3cc(-c4ccccc4)ccn3)cccc2-c2c(O)ccc(C)c21` (stereo not given), for which, in data set [1], the pIC50 was 5.25.

In turn, `CC(=O)OCC1Cc2c(-c3ncccc3C)cccc2-c2c(O)ccc(C)c21` (stereo not given) had a pIC50 in data set [1] of 4.23.

In the case of `CC(=O)OCC1Cc2c(-c3ccc(F)cn3)cccc2-c2c(O)ccc(-c3ccc(Br)cc3)c21` (stereo not given), the negative logarithm of the IC50 (pIC50) in data set [1] is 5.37; in data set [5], 5.11.

The molecule `CC(=O)OCC1Cc2c(-c3ccc(C=O)cn3)cccc2-c2c(O)ccc(-c3ccc(Br)cc3)c21` (stereo not given) gave a pIC50 in data set [1] of 5.05.

Regarding `CC(=O)OCC1Cc2c(-c3ccccn3)ccc(F)c2-c2c(O)ccc(C)c21` (stereo not given), in data set [1], the pIC50 is < 4.00.

The molecule `CC(=O)OCC1Cc2c(-c3ccccn3)ccc(Cl)c2-c2c(O)ccc(C)c21` (stereo not given) showed a pIC50 in data set [1] of 4.07.

For `CC(=O)OCC1Cc2c(-c3cc(-c4ccccc4)ccn3)cccc2-c2c(O)ccc(-c3ccc(Br)cc3)c21` (stereo not given), the negative-log IC50 (pIC50) in data set [1] was 5.61; in data set [5] it was 4.75.

For `CC(=O)OCC1Cc2c(-c3ccccn3)cccc2-c2c(O)ccc(C(C)C)c21` (stereo not given), in data set [1], the pIC50 is 4.53.

In data set [1], `CC(=O)OCC1Cc2c(-c3ccc4ccccc4n3)cccc2-c2c(O)ccc(C)c21` (stereo not given) gave a negative-log IC50 (pIC50) of 4.86.

For `CC(=O)OCC1Cc2c(-c3ccc(Br)cn3)cccc2-c2c(O)ccc(C)c21` (stereo not given), the pIC50 in data set [1] was 4.73.

Take `CC(=O)OCC1Cc2c(-c3cc(C)ccn3)cccc2-c2c(O)ccc(-c3ccc(Br)cc3)c21` (stereo not given): the pIC50 in data set [1] is 5.01.

Regarding `CC(=O)OCC1Cc2c(-c3cc4ccccc4cn3)cccc2-c2c(O)ccc(C)c21` (stereo not given), the pIC50 in data set [1] was 4.92.

The molecule `CC(=O)OCC1Cc2c(-c3ccc(S(C)(=O)=O)cn3)cccc2-c2c(O)ccc(-c3ccc(Br)cc3)c21` (stereo not given) had a pIC50 in data set [1] of 5.18.

Molecule `CC(=O)OCC1Cc2c(-c3ccc(-c4ccccc4)cn3)cccc2-c2c(O)ccc(-c3ccc(Br)cc3)c21` (stereo not given) gave a pIC50 in data set [1] of 5.08.

In the case of `C[C@]12CC[C@H]3[C@@H](CCC4=CC(=O)CC[C@@]43C)[C@@H]1CC[C@@H]2O` [TESTOSTERONE], the t1/2 in data set [2] is recorded as 27.62 min.

Take `O=c1ccc2ccc(O)cc2o1` [UMBELLIFERONE]: the t1/2 in data set [7] came to 15.53 min.

By pIC50 is commonly meant the negative decadic logarithm of the IC50, by convention in mol/L. Lower therefore signals a high IC50. What is called pKi is the negative decadic logarithm of the Ki, by convention in mol/L.
